In ChEMBL document CHEMBL1127290, “1-(2,5-Dimethoxy-4-(trifluoromethyl)phenyl)-2-aminopropane: a potent serotonin 5-HT2A/2C agonist” (J Med Chem, 1994):
Where “and” joins values, the source holds several entries; their conditions need not be identical. Identical values can stand only once.

What was measured:
[1] = target: T1, 5-hydroxytryptamine receptor 1A (Rattus norvegicus, UniProt P19327); test: Tested for the binding affinity against the site labelled by the 5-hydroxytryptamine 1A receptor agonist [3H]- 8-OH-DPAT
T1 sequence (P19327 whole entry): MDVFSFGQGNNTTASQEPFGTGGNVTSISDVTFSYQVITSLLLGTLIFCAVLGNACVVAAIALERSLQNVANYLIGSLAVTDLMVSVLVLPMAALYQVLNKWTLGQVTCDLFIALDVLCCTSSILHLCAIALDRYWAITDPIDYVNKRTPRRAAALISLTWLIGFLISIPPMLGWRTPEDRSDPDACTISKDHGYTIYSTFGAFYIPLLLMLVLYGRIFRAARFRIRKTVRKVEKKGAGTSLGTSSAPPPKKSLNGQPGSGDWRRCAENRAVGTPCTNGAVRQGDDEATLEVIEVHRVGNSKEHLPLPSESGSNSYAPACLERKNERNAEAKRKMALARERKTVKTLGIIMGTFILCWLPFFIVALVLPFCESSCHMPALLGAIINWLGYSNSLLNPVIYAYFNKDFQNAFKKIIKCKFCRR
Summary of the method: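 [3H]-8-OH-DPAT binding in rat brain homogenate (frontal cortex or hippocampus) in 50 mM Tris HCl pH 7.4 with EDTA, ascorbate and pargyline; 200–400 μg protein. 15 min at 37 °C, then GF/C filtration. Nonspecific binding defined by 10 μM 5-HT. Triplicates, scintillation counting.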

[2] = target: T2, Serotonin receptor 2a and 2c (5HT2A and 5HT2C) (Rattus norvegicus, UniProt P08909+P14842); test: Tested for the binding affinity against the site labelled by the 5-hydroxytryptamine 2A receptor - 5-hydroxytryptamine 2C receptor agonist [125I]- - (+/-)DOI; type: protein assay
Summary of the method: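 Rat frontal cortex homogenate, pooled and preincubated twice at 37 °C. Buffer was 50 mM Tris HCl pH 7.4 with 0.5 mM EDTA, 0.1% ascorbate, pargyline and MgCl2; 200–400 μg protein. 0.1 nM [125I]DOI was competed by 8–10 test concentrations, 15 min at 37 °C, then GF/C filtration. Nonspecific binding defined by 10 μM cinanserin. Triplicates, gamma counting.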

[3] = target: T2, Serotonin receptor 2a and 2c (5HT2A and 5HT2C); test: Tested for the binding affinity against the site labelled by the 5-hydroxytryptamine 2A receptor - 5-hydroxytryptamine 2C receptor antagonist [3H] ketanserin; type: protein assay
Summary of the method: (§1)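 Rat frontal cortex homogenate in 50 mM Tris HCl pH 7.4 with 0.5 mM EDTA, 0.1% ascorbate, pargyline and 5.7 mM CaCl2; 200–400 μg protein. […] Nonspecific binding defined by 10 μM cinanserin. Triplicate determinations, scintillation counting.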

Rattus norvegicus [4] = species on record: Rattus norvegicus; test: Effective dose in rat; type: functional
Summary of the method: (§2)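 Rats trained on a two-lever FR50 food-reinforced task to discriminate LSD tartrate (0.08 mg/kg, ip, 30 min pre-session) from saline. Test drugs were given ip in 0.9% saline, 1 mL/kg, 30 min before extinction test sessions ended at 50 presses; failure within 5 min was scored as disruption. Quantal %SDL per dose. ED50 with 95% CI by Litchfield–Wilcoxon log-probit, not calculated if ≥50% disrupted.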

[5] = target: T2, Serotonin receptor 2a and 2c (5HT2A and 5HT2C); test: Tested for the binding affinity against the site labelled by the 5-hydroxytryptamine 2A receptor - 5-hydroxytryptamine 2C receptor antagonist [3H]- ketanserin; type: protein assay; summary of the method: as §1
Rattus norvegicus [6] = species on record: Rattus norvegicus; test: The percentage of rats selecting the drug lever at each dose; type: functional; summary of the method: as §2

SMILES | Ki [1] [nM] | Ki [2] [nM] | Ki [3] [nM] | ED50 (Rattus norvegicus [4]) [µmol/kg] | Ki [5] [nM] | SDL (Rattus norvegicus [6])
COc1cc(C(F)(F)F)c(OC)cc1CCN | 3420 | 1.1 | 74.5 | 0.82 | – | –
COc1cc(CCN)c(OC)cc1I | – | 1.9 | – | 1.04 | 80.9 | –
COc1cc(CC(C)N)c(OC)cc1I (centres undefined) | – | – | – | 0.97 | – | 80% [middle of 4 runs]
COc1cc(C(F)(F)F)c(OC)cc1CC(C)N (centres undefined) | 2220 | 1.5 | – | – | 33 | 62.5% and 80% and 100%
COc1cc(CC(C)N)c(OC)cc1Br (centres undefined) [BROLAMFETAMINE] | – | – | – | 1.12 | – | –
